Tn7 DDE FP: DD(E)-Tn7 binding inhibition, primary FP screen | P02675 | 370,000 tested, 0.13% active | FP displacement of FITC-Tn7 peptide from fibrin DD(E); 0% = median of compound wells per plate | inhibition, % at 8.3 µM;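 active = inhibition above the mean of compounds falling within the control limits plus 3 SD of them, cut at about 14% in these data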;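 note: 0% = plate median of compound wells and 100% = 10 µM Aha-Tn7 peptide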
Target sequence (P02675 whole entry, looked up): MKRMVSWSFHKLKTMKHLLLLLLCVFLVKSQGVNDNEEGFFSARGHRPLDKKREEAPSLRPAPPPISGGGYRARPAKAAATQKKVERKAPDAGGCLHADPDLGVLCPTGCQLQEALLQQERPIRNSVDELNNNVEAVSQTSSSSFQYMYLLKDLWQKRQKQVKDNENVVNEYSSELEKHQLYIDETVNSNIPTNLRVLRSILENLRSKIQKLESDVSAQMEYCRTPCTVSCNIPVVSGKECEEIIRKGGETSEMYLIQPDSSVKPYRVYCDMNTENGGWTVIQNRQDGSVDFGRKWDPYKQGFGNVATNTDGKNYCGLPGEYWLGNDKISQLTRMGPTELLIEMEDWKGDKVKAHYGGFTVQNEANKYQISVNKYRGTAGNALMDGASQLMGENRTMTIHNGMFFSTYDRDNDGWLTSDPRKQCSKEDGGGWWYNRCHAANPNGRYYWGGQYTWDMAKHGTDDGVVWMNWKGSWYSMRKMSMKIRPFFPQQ
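Assay system: Fibrin-DD(E) protein isolated from polymerized human fibrin clots; read-out basis: percent inhibition; medium: Tris/NaCl/CaCl2 buffer, pH 7.8; signal: FP measurement; incubation: 10 min plus 3 h, room temperature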
GRK2 aptamer HTS: blocks RNA aptamer binding to human GRK2; P25098; bead flow cytometry, FAM-aptamer displacement from GRK2; inhibition of aptamer binding, % at 10 µM; 330,000 tested, 0.59% active;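 active = inhibition of aptamer binding above 40%, roughly 3 SD of noise, on plates passing a quality check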;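 note: median bead fluorescence of bound FAM aptamer so fluorescent compounds give negative values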
Ins promoter up: MIN6 insulin promoter up-regulation. AID 1625. z-score at 5 µM. 190,000 tested, 0.3% active. MIN6 insulin promoter-GFP reporter, high-content imaging; stronger effect = higher value;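 active = z-score above 3 at 5 µM with at least 500 cells counted in the well; inconclusive = wells under 500 cells, flagged as cytotoxic or low count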
ABCG2 block: inhibitors of human ABCG2 transporter, ABCB1 counter-screen; inhibition, % at 6.6 µM; 190,000 tested, 0.1% active; IgMXP3 cells, JC-1 efflux, flow cytometry; Q9UNQ0; AID 1325;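 active = inhibition above 80%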;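 note: 0% = DMSO and 100% = nicardipine control wells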
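Assay system – ABCG2 IgMXP3 and barcoded ABCB1 CCRF-Adr cell mix · Input – 3 million cells/mL in well · Reagent – JC-1 fluorescent substrate · Compound – single test compound dose, 6.6 µM final · Timing – 10 min exposure at 25 °C with rotation, no wash · Detection – flow cytometry of retained JC-1 fluorescence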
DDE Tn6 FP inh: DD(E)-Tn6 binding inhibition, primary FP screen; inhibition, % at 8.3 µM; 370,000 tested, 0.21% active; AID 720509; Fibrin DD(E) TRITC-Tn6 fluorescence polarization displacement; P02675;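 active = inhibition above a per-campaign cutoff: mean of compounds within control limits plus 3 SD, cut at about 15% in these data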;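 note: 0% = median of all compound wells on the plate and 100% = blocking peptide control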
ABCB1 block: blocks JC-1 efflux by human ABCB1 transporter; CCRF-Adr cells, flow cytometry; P08183; 190,000 tested, 0.067% active; inhibition, % at 6.6 µM; AID 1326; in the data active = inhibition above about 40%;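 note: 0% = vehicle and 100% = reference inhibitor; higher value means more JC-1 retained so stronger ABCB1 efflux block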
GRK2 inh confirm: confirmation of human GRK2 inhibitors displacing RNA aptamer | shares compounds with GRK2 aptamer HTS | bead-bound GRK2, FAM-aptamer displacement, flow cytometry | aptamer displacement, % at 10 µM | 2,000 tested, 4% active;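 active = aptamer displacement above 40%, near three times the noise of non-fluorescent compounds, on plates passing quality checks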;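 note: negative values mostly reflect intrinsic compound fluorescence rather than true enhancement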
Aptamer quench: quenches fluorescent RNA aptamer, GRK2 hit artifact. 110 tested, under 10 active. shares compounds with GRK2 aptamer HTS. AID 504521. Fluorescent RNA aptamer beads, quenching, flow cytometry; stronger effect = higher value. fluorescence change (kMESF span), kMESF (no concentration beside the values);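 active = compounds whose bead fluorescence drops by more than 37 kMESF across the dose range, marking them as dye quenchers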
FAM quench CP1: quenches fluorescent RNA aptamer, GRK2 hit artifact. shares compounds with GRK2 aptamer HTS. Carboxyfluorescein RNA aptamer on beads, flow cytometry quenching; stronger effect = lower value. fluorescence response (% of DMSO), % at 10 µM. 2,000 tested, under 10 active;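 active = compounds that quench the bead-bound fluorescent RNA probe, cutting fluorescence to under half of the solvent control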;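 note: counterscreen run without GRK2 so only probe quenching by compound is measured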
GRK2 CP2: human GRK2 inhibition confirmation, cherry pick 2; shares compounds with GRK2 aptamer HTS; bead-bound GRK2, FAM-aptamer displacement, flow cytometry; inhibition of aptamer binding, % at 10 µM; 360 tested, under 10 active; AID 504782;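 active = inhibition of aptamer binding above 40%, about triple the noise seen with nonglowing compounds, on plates passing quality control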;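 note: negative values mostly come from compounds that fluoresce themselves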
FAM quench CP2: aptamer fluorescence quenching in GRK2 counter-screen; shares compounds with GRK2 aptamer HTS; carboxyfluorescein RNA aptamer beads, flow cytometry quenching; stronger effect = lower value; fluorescence response vs DMSO, % at 10 µM; 360 tested, under 10 active; AID 588494;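 active = response vs DMSO under 50%, meaning signal dropped by over half, treated as fluorescence quencher; inconclusive = no clear call, values can overlap the other calls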;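 note: labelled aptamer on streptavidin beads without GRK2 as a quench counter-screen; 100% = bead fluorescence of DMSO wells and lower means quenching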
FAM quench PS1: counter-screen for GRK2 aptamer binding inhibitors: aptamer fluorescence quenching; shares compounds with GRK2 aptamer HTS; Bead-bound FAM RNA aptamer fluorescence quenching, flow cytometry; stronger effect = lower value; fluorescence ratio to DMSO, % at 11.1 µM; 35 tested, under 10 active;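 active = compounds that dim the fluorescent label, raw bead signal shifting by over 33 units between lowest and highest dose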
* marks the source's active call; other numbers are inactive results; ? = inconclusive; · = no result shown. Most compounds without a hit are left out; they make up all but 0.99% or so of the library.

SMILES	Tn7 DDE FP	GRK2 aptamer HTS	Ins promoter up	ABCG2 block	DDE Tn6 FP inh	ABCB1 block	GRK2 inh confirm	FAM quench CP1	others
Cn1cnnc1SCC(=O)Nc1ccc(Oc2ccccc2)cc1	11	0	·	·	-1	·	·	·
O=C1c2cc(CO)cc(O)c2C(=O)c2c(O[C@@H]3OC(CO)[C@@H](O)[C@@H](O)[C@@H]3O)cccc21 (some centres undefined)	-8	1	·	·	-1	·	·	·
O=C(O)C1C2C=CC(C3CC23)C1C(=O)O (centres undefined)	-13	18	0.22	0	-5	0	·	·	GRK2 CP2=6;FAM quench CP2=101
O=C(CC1SC(N2CCCCC2)=NC1=O)Nc1cccc(C(=O)NCc2ccccc2)c1 (centres undefined)	4	3	·	·	5	·	-1	99
Cc1occc1C(=O)N/N=C/c1ccc(-c2ccccc2)cc1	10	1	·	·	-5	·	·	·
COC(=O)[C@@H]1N=C(c2ccc(OC)cc2)O[C@]12C(=O)N(Cc1cn(-c3ccccc3)nn1)c1cccc(Cl)c12	6	·	·	·	2	·	·	·
CCCN(C(=O)c1cccc(-n2cccc2)c1)c1c(N)n(Cc2ccccc2)c(=O)[nH]c1=O	-1	36	·	·	-5	·	14	102	Aptamer quench=37*
C#CCN(Cc1ccco1)C(=O)c1nnc2c3ccccc3n(S(=O)(=O)c3ccc(C)cc3)c2n1	-4	·	·	·	-13	·	·	·
Oc1ccc(-c2nccc(-c3ccc(Br)cc3)n2)cc1	-2	6	·	·	-6	·	-5	100
Cc1cc(NC(=O)CCS(=O)(=O)c2ccc3c(c2)NC(=O)C(C)S3)ccc1Br (centres undefined)	·	3	·	·	·	·	·	·	GRK2 CP2=19;FAM quench CP2=102
O=[N+]([O-])c1ccc(N2CCN(c3ccc(Cl)nn3)CC2)cc1NC1CC1	-9	64*	·	·	-11	·	-1	99
Cc1ccc(NC2=C(Cl)C(=O)OC2OC(C)C)cc1 (centres undefined)	-1	47*	-0.77	2	-2	0	0	97
COc1ccc(NC(=O)c2ccccc2NC(=O)c2ccccc2)cc1	6	41*	·	·	3	·	·	·	GRK2 CP2=-22;FAM quench CP2=97
Cc1ccc2cc(C3C(C#N)=C(N)Oc4c3ccc3cccnc43)c(=O)[nH]c2c1 (centres undefined)	·	97*	1	3	·	0	-3	110
COc1ccc(NC(=O)N(C)C[C@H]2Oc3ccc(NC(=O)CCC(F)(F)F)cc3C(=O)N([C@H](C)CO)C[C@@H]2C)cc1	2	73*	·	·	3	·	·	·	GRK2 CP2=8;FAM quench CP2=101
O=C(O)CCCN1C(=O)/C(=C\c2ccco2)SC1=S	-4	·	-0.5	3	0	0	·	·
COc1ccc(C(=O)CCC(=O)N2CCN(c3cc(C)ccc3C)CC2)cc1	2	87*	·	·	3	·	1	99
COc1ccc(C(=O)C[n+]2cc(Br)cc3ccccc32)cc1[N+](=O)[O-]	-2	4	·	·	-12	·	·	·
CC(C)CNc1cccc2c1S(=O)(=O)N(Cc1cn(Cc3cccc(C(F)(F)F)c3)nn1)Cc1ccccc1O2	-4	·	·	·	5	·	·	·
Cc1ccccc1Cn1cc(CN2[C@@H](C)COc3cc(Br)ccc3S2(=O)=O)nn1	-2	·	·	·	7	·	·	·
O=Cc1c(NCc2ccc(Cl)cc2)c2ccccc2[nH]c1=O	-2	100*	·	·	-2	·	4	94
Cc1cc2ccccc2n1CCNC(=O)C(C)Oc1ccccc1 (centres undefined)	-3	85*	1.1	2	12	1	28	97	Aptamer quench=-120;FAM quench PS1=101
Cc1c(C(=O)Nc2ccc(Cl)cc2)c2ccccn2c1CCc1ccncc1	-1	1	-0.59	8	-1	6	·	·
COC(=O)CCC1NC(=O)C(Cc2c[nH]c3ccccc23)NC(=O)C2CC(=O)OC(C)C(NC(=O)C(C)NC(=O)C3CCCN3C(=O)C3CCCN3C(=O)C(C)NC(C)=O)C(=O)NC(CC(C)C)C(=O)NC(CCCCNC(=O)CCC(C(=O)NC(Cc3ccc(O)cc3)C(=O)O)NC1=O)C(=O)NC(Cc1c[nH]c3ccccc13)C(=O)N1CCCC1C(=O)NC(CO)C(=O)N2 (centres undefined)	0	·	·	·	6	·	·	·
Cc1cccc(NC(=O)CCc2ccccc2)c1C	0	85*	·	·	2	·	-5	98
SMILES	Tn7 DDE FP	GRK2 aptamer HTS	Ins promoter up	ABCG2 block	DDE Tn6 FP inh	ABCB1 block	GRK2 inh confirm	FAM quench CP1	others
COc1ccc(OC)c(-n2c(SC)nnc2-c2c[nH]c3ccccc23)c1	1	100*	0.18	0	1	0	-3	99
COc1ccc(NC(=O)c2ccccc2NC(=O)CSc2ccc(Cl)cc2)cc1	4	47*	0.84	1	5	0	0	106
O=C(NC1CCCCC1)c1cc(S(=O)(=O)N2CCCCC2)ccc1N1CCOCC1	0	42*	·	·	-4	·	-2	102
O=[N+]([O-])c1ccc(N2CCCC2)nc1	1	0	0.42	·	2	·	·	·
O=c1[nH]cnc2onc(-c3ccc(F)cc3)c12	5	12	·	·	0	·	1	95
O=[N+]([O-])c1ccc(N2CCN(c3ccc(Cl)nn3)CC2)c(Cl)c1	3	0	-0.8	3	-3	1	·	·
COc1ccc(CCNC(=O)CCS(=O)(=O)c2ccc(Br)cc2)cc1OC	2	20	-0.27	1	-3	0	13	95	Aptamer quench=7.4;FAM quench PS1=100
Nc1cccn2c(-c3ccc(Cl)cc3)cnc12	-3	19	0.71	-1	1	0	-1	99
NC(=O)C1CCN(CC(=O)Nc2cccnc2Cl)CC1	-2	42*	·	13	2	1	-4	135
COc1ccc(OC)c(C2C(C(=O)N(C)C)=C(C)Nc3nc4ccccc4n32)c1 (centres undefined)	10	0	-0.02	0	6	0	·	·
COc1ccc(Cn2nnnc2C(c2ccccn2)N2CCN(c3cc(Cl)ccc3C)CC2)cc1 (centres undefined)	3	0	·	10	-2	4	·	·
COc1ccc2c(c1)c(=O)oc1cc(OCC(=O)N3CCC(C)CC3)ccc12	·	47*	0.22	2	·	1	1	100
CCOC(=O)[C@@H]1CSCCS(=O)(=O)N1C(=O)[C@H](Cc1ccccc1)NC(=O)OC(C)(C)C	-6	·	·	·	-3	·	·	·
CCc1cc2c(=O)c(-c3nc4ccccc4[nH]3)coc2c(CN2CCCCC2)c1O	-4	0	-0.24	·	0	·	·	·

Source: PubChem BioAssay (several laboratories)
